# Assay results: PMC4184705 (Pharmacology Research & Perspectives, 2014)
# Legend:
# CYP3A4 [1] = format: in vivo, human; settings: single 60 mg SC dose of denosumab; postmenopausal women with osteoporosis
# [2] = 60 mg SC dose; ref Bekker et al. [2004]; cited from earlier work
# RANKL = test: Serum C-telopeptide; format: in vivo, human; settings: Group A; denosumab 60 mg SC on day 2
# [3] = Serum denosumab concentration by validated ELISA; format: in vivo, human; settings: day 16 (14 days after a 60 mg SC dose); Group A
# [4] = Plasma midazolam pharmacokinetics after 2 mg oral doses on day 1 and day 16; settings: for AUC(0-t) / AUC(0-inf) / Cmax / half-life: human, plasma; for AUC(0-inf): AUCinf; for half-life: t1/2, Group B (midazolam alone)
# [5] = 2 mg oral midazolam dose; sample collection at 0.25 h; ref Winter et al. [2013]; cited from earlier work
# [6] = Safety: adverse event reports and clinical laboratory assessments; format: in vivo, human
# Procedure, shortened: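 Open-label parallel-group study in postmenopausal women with osteoporosis, randomised 2:1. […] Group B received midazolam only. Adverse events recorded at any time through day 47 follow-up. Clinical laboratory tests at screening (21 days pre-treatment) and day 17. All treated subjects analysed.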
# CYP3A4 [7] = settings: healthy volunteers; ref Gupta et al. [2012]; cited from earlier work
# [8] = Group A (midazolam + denosumab), N = 17
# [9] = Group B (midazolam alone), period effect, n = 8
# [10] = po, 2 mg, Group B (midazolam alone), day 1, 2 mg oral, mean (SD), N = 8
# [11] = po, 2 mg, Group B (midazolam alone), day 16, 2 mg oral, mean (SD), N = 8
compound,measurement,setting,value
denosumab: fully human monoclonal immunoglobulin G2 (IgG2) that binds to and neutralizes RANKL activity,effect on CYP3A4 activity (based on midazolam pharmacokinetics),CYP3A4 [1],no effect
same,time by which maximal pharmacodynamic effects are observed,[2],≤ 1 week
same,"sCTX concentrations on day 16 lower than those on day 2, on average",RANKL,~81%
same,"serum denosumab concentration, mean (SD)",[3],5790 (1800) ng/mL
Cc1ncc2n1-c1ccc(Cl)cc1C(c1ccccc1F)=NC2 [midazolam],"AUC0–inf, ratio of day 16/day 1, LS mean",[4]; [8],1.02
same,"AUC0–t, ratio of day 16/day 1, LS mean",[4]; [8],1.02
same,"Cmax, ratio of day 16/day 1, LS mean",[4]; [8],1.04
same,AUCinf,"[4]; Group A, day 1, midazolam 2 mg oral, mean (SD), N = 17",35.6 (16.4) ng·h/mL
same,Tmax,"[4]; Group B (midazolam alone), day 16, 2 mg oral, median (range), N = 8",0.5 (0.5–1.0) hr
same,"AUC0–inf, point estimate for the ratio of the least square means (day 16/day 1)",[4]; [9],0.98
same,"AUC0–t, point estimate for the ratio of the least square means (day 16/day 1)",[4]; [9],0.98
same,"Cmax, point estimate for the ratio of the least square means (day 16/day 1)","[4]; Group B (midazolam alone), period effect, n = 8, 90% CI 0.82 to 1.33",1.05
same,AUC(0-t),[4]; oral,31 ng·h/mL
same,AUC(0-t),"[4]; po, 2 mg",30.4 ng·h/mL
same,AUC(0-inf),[4]; [10],31 ng·h/mL
same,AUC(0-inf),[4]; [11],29.3 ng·h/mL
same,Cmax,[4]; [10],11.3 ng/mL
same,Cmax,[4]; [11],10.9 ng/mL
same,half-life,"[4]; po, 2 mg, day 1, 2 mg oral, mean (SD), N = 8",372 min
same,half-life,"[4]; po, 2 mg, day 16, 2 mg oral, mean (SD), N = 8",373 min
same,mean Cmax,[5],11.9 ng/mL
same,somnolence incidence,"[6]; Group A, day 1 (prior to administration of denosumab), 7 of 19 subjects",37%
same,somnolence incidence,"[6]; Group B, day 1, 2 of 8 subjects",25%
same,somnolence incidence,[6]; day 16 (after the second midazolam dose),no subjects
same,somnolence incidence,[6]; days 2 to 15,no subjects
same,changes in clinical laboratory values from baseline,[6]; screening to day 17,unremarkable
same,"deaths, withdrawal due to adverse events, serious adverse events",[6]; whole study,"No deaths, withdrawal due to adverse events, or serious adverse events"
C[C@@H]1CCN(C(=O)CC#N)C[C@@H]1N(C)c1ncnc2[nH]ccc12 [tofacitinib],effects on CYP3A4 activity (midazolam pharmacokinetics),CYP3A4 [7],lack of effects
